Screens deposited in PubChem BioAssay by Broad Institute.
CDK5 p35 inh – inhibitors of human CDK5/p35 kinase, primary screen, biochemical, single concentration; Cyclin-dependent kinase 5 (Homo sapiens) + Cyclin-dependent kinase 5 activator 1 (Homo …; Recombinant CDK5/p35, ADP-Glo luminescence, 60 min; inhibition, % at 10 µM; 0.01% of 330,000 active; AID 488839, 2010;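 active = highest replicate inhibition of at least 50% and at least 75% of replicates reaching 50%; inconclusive = only one of the two criteria met; inactive = both criteria failed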;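 also: plate controls were DMSO neutral control for no effect and GW8510 at 10 µM for full effect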
SR-BI DiI-HDL act – activators of SR-BI mediated DiI-HDL uptake, primary screen, ldlA[mSR-BI] CHO cells, DiI fluorescence | 3 h; 100 = double the neutral-control signal | activation, % at 12.5 µM | 0.096% of 320,000 active | AID 504775, 2011;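 active = mean replicate activation of at least 60% and every replicate at or above 60%; inconclusive = mean or all-replicate condition met, but not both; inactive = mean below 60% and not all replicates reaching 60%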;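 also: 0% = median plate neutral-control signal and 100% = twice that signal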
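System: LDL receptor-deficient CHO ldlA cells overexpressing murine SR-BI | Timing: 3 h uptake period with compound, 37 °C | Medium: HEPES-buffered (25 mM, pH 7.4) F12 plus 0.5% BSA | Dosing: Single-point compound dose | Signal: Bottom-read fluorescence, 550/595 nm | Read-out: Retained DiI signal reflecting DiI-HDL uptake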
SR-BI DiI inh – inhibitors of SR-BI mediated HDL lipid uptake, primary screen, ldlA[mSR-BI] cells, fluorescence, single point. 0.96% of 320,000 active. ldlA[mSR-BI] CHO cells, DiI-HDL uptake fluorescence, 3 h. inhibition, % at 12.5 µM. Scavenger receptor class B member 1 (Mus musculus), Q61009. AID 488896, 2010;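 active = mean replicate inhibition of at least 70% and a set share of replicates each scoring 70 or more; inconclusive = meets just one of the two criteria; inactive = fails both criteria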;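 also: 0% = median of neutral control wells and 100% = median of positive control wells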
dFosB act-1 – activators of delta FosB homodimer, primary screen, biochemical, fluorescence polarization, TAMRA-CDK5 oligo, single point. Protein FosB (Mus musculus), P13346. purified delta FosB; percent of positive-control signal above neutral wells. activation, % at 25 µM. 0.99% of 340,000 active;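 active = mean activation above about 17%, with every replicate also reaching it, limit read from the data, passing the limit was not always enough; inconclusive = only one of the two conditions met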
Target sequence (P13346 whole entry, looked up): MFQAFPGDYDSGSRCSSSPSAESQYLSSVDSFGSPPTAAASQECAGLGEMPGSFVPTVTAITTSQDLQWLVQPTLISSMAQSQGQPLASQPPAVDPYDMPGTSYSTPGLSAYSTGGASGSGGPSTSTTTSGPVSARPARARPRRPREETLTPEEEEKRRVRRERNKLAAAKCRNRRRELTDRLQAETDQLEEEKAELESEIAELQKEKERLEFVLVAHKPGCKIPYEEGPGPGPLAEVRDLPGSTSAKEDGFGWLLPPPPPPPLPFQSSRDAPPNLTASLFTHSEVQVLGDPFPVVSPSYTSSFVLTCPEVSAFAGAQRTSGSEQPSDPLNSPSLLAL
dFosB act-2 – activators of mouse delta FosB DNA binding, confirmation, biochemical, fluorescence polarization, TAMRA-CDK5 oligo, cherry-picked samples | shares compounds with dFosB act-1 | purified delta FosB; normalised: neutral wells 0, positive control 100 | activation, % at 24.9 µM | 2,400 tested, under 10 active;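 active = highest replicate activation at or above 34% and every replicate reaching that threshold; inconclusive = meets only one of the two criteria; inactive = meets neither criterion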;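 also: higher polarization means more probe DNA bound by delta FosB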
* hit, by the source's call; ? = inconclusive; . = no result given. Shown are actives, neighbours in structure and some others; about 2% of the full set was active somewhere.

SMILES	CDK5 p35 inh	SR-BI DiI-HDL act	SR-BI DiI inh	dFosB act-1	dFosB act-2
O=C(CNC(=O)c1ccc(N2C(=O)c3ccccc3C2=O)cc1)OCC(=O)c1ccc(Cl)cc1	-1.7	-25.0	25.0	112.8*	5.0
Cc1cc(C)cc(NC(=O)Nc2ccc(-n3ccc(C(F)(F)F)n3)cc2)c1	-0.4	-29.5	29.5	13.8	.
COc1ccc(C2c3c(ncn(Cc4ccco4)c3=N)Oc3ccc4ccccc4c32)cc1 (stereo not drawn)	2.8	-11.1	11.1	45.4*	-0.5
O=C(/C=C\c1ccco1)Nc1nc(-c2ccccc2)cs1	2.3	-14.0	14.1	5.3	.
COc1ccc(Cn2c(=O)[nH]c3cc(C(=O)NCCCN4CCCC4)ccc3c2=O)cc1	-1.6	-6.5	6.5	1.5	.
O=c1[nH]c(CN2CCN(Cc3ccccc3)CC2)nc2scc(-c3ccccc3)c12	2.0	-17.9	17.9	7.1	.
CC12CCC(O)CC1=CCC1C2CCC2(C)C1CCC21CCC(=O)O1 (stereo not drawn)	-0.9	22.0	-22.0	5.0	.
CCOc1ccccc1N1CCN(C(=O)c2cc3cc(OC)ccc3[nH]2)CC1	1.0	-6.8	6.8	-1.8	.
Cc1cc(OCc2nc(-c3ccc(NC(=O)c4cccnc4)cc3)no2)ccc1Cl	0.4	-32.0	32.0	78.1*	-0.9
O=C(Nc1cc(Cl)c(Cl)cc1Cl)c1cccnc1	1.0	-19.4	19.4	4.2	.
COC(=O)c1c(NC(=O)c2cccc([N+](=O)[O-])c2)sc(C(N)=O)c1C	0.3	-54.8	54.8	28.8*	-6.8
CCc1ccc(NC(=O)C(NS(=O)(=O)c2ccc3c(c2)CCN3C(C)=O)C(C)C)cc1 (stereo not drawn)	0.4	3.8	-3.8	37.1*	3.8
O=C(CN1C(=O)c2ccccc2C1=O)NCC(=O)OCC(=O)c1ccc(Br)cc1	2.0	19.0	-19.0	46.1*	6.3
CCN(C(=O)Cn1nnc(-c2ccccc2)n1)C1CCS(=O)(=O)C1 (stereo not drawn)	0.4	14.4	-14.4	0.3	.
CC(=O)Nc1sc(C)c(C)c1C(=O)OCC(=O)Nc1cc(S(C)(=O)=O)ccc1Cl	0.2	.	.	55.5*	-0.9
O=C(Nc1cccnc1Cl)c1cc(-c2cccc(O)c2)on1	0.8	-0.3	0.3	55.1*	7.8
O=C(COC(=O)c1cc(=O)[nH]c2ccccc12)Nc1nc(-c2ccc(F)cc2)cs1	-2.1	.	.	41.4*	2.0
CC(=O)c1cccc(NC(=O)Cn2c(=O)oc3cc(S(=O)(=O)N4CCCC4)ccc32)c1	-0.7	19.0	-19.0	32.8*	-0.4
Cc1noc(C)c1NC(=O)Nc1cccc2c1O[C@H](CN(C)C(=O)NC1CCCCC1)[C@@H](C)CN([C@H](C)CO)C2=O	0.7	-46.5	46.5	0.3	.
COc1ccc(NS(=O)(=O)c2csc(C(=O)N3CCCC3)c2)c(OC)c1	1.6	36.7	-36.7	-0.1	.
Cc1ccc(Cn2nc(C)c(NC(=O)CSc3n[nH]c(C)c3[N+](=O)[O-])c2C)cc1	-0.6	-52.7	52.7	30.5*	-0.4
CC(=O)N1CCN(CCN2C(C)=CC(=C(C#N)C#N)C=C2C)CC1	0.6	-0.3	0.3	-0.5	.
CCCCc1ccc(NC(=O)N2CCN(c3cc(C)nc4ccccc34)CC2)c(C)c1	-0.1	-49.1	49.1	37.4*	2.7
OC(CN1CCCCC1)Cn1c2ccccc2c2cc(Br)ccc21 (stereo not drawn)	-2.3	-2.6	2.6	39.8*	1.7
Cc1nn(C)cc1S(=O)(=O)N1CCN(Cc2cccc(Cl)c2)CC1	-3.0	8.4	-8.4	0.9	.
SMILES	CDK5 p35 inh	SR-BI DiI-HDL act	SR-BI DiI inh	dFosB act-1	dFosB act-2
COc1ccc2oc(-c3ccc(C)c(NC(=O)c4ccc(N5CCOCC5)c([N+](=O)[O-])c4)c3)nc2c1	0.0	-32.4	32.4	21.6*	3.4
C=CCn1c(SCC(=O)Nc2sccc2C#N)nc2sc(C)c(C)c2c1=O	-3.5	38.3	-38.3	22.9*	-6.0
CCC(OCC(O)CN1CCN(CCN2C(=O)c3cccc4cccc(c34)C2=O)CC1)c1ccccc1 (stereo not drawn)	1.0	-36.4	36.4	30.2*	5.2
COC(=O)c1c(-c2ccc(OC)cc2)oc2ccc(-c3ccc(OC)nc3)cc12	0.4	1.4	-1.4	2.4	.
COc1cc(C(=O)NCc2ccc(C)cc2)ccc1OCc1c(C)noc1C	1.4	-32.2	32.2	25.0*	5.8
Cc1ccc(S(=O)(=O)N2CCOCC2)cc1NC(=O)COc1ncnc2ccccc12	-0.1	12.4	-12.4	-4.3	.
COc1ccc(CNC(=O)CCCn2nc(C)c3c(C)n(-c4ccc(C)cc4)nc3c2=O)cc1	-1.1	3.2	-3.2	-12.3	.
Nc1c(N(CCC2=CCCCC2)C(=O)COc2ccc(F)cc2Cl)c(=O)[nH]c(=O)n1Cc1ccccc1	-0.1	-28.8	28.8	29.1*	0.7
CC1CC(=Cc2ccc([N+](=O)[O-])cc2)C(=O)O1 (stereo not drawn)	-1.1	6.9	-6.9	6.9	.
Cc1ccc(C(=O)N/N=C\c2ccc(OC(=O)c3cccc(F)c3)cc2)cn1	1.2	.	.	31.1*	0.3
CCCn1c(N)c(C(=O)CSc2nc(N)cc(=O)[nH]2)c(=O)n(C)c1=O	2.8	22.8	-22.8	3.6	.
O=C(Nc1nc(-c2ccccc2Cl)cs1)c1cccnc1	1.4	-25.7	25.7	29.4*	4.6
Cc1ccc(C)c(N2N=C(C(=O)OCc3nnc(-c4ccccc4)o3)CCC2=O)c1	-7.4	-0.6	0.6	-8.6	.
Cc1ccccc1Nc1nc(N)nc(CN(C)Cc2ccccc2Cl)n1	0.8	0.8	-0.8	-9.7	.
O=C(Nc1ccc(Oc2ccccc2)cc1)c1ccc(Cn2c(=O)[nH]c3ccsc3c2=O)cc1	-0.3	-39.1	39.1	62.3*	7.1
Cc1ccc(OCc2cc(C(=O)N3CCN(CC(=O)NC(C)C)CC3)no2)cn1	.	-9.1	9.1	-6.0	.
C=C1C[C@H](O)[C@@H]2[C@H](OC(=O)[C@H]2C)[C@H]2[C@H](C)[C@@H](O)C[C@@H]12	0.4	2.0	-2.0	-3.9	.
COc1ccc(S(=O)(=O)N(C)C)cc1NC(=O)C1CCN(c2ncnc3sc(C)c(C)c23)CC1	1.0	-59.7	59.7	47.0*	0.2
